Rows were chosen to be rich in hits. Some 2.4% of all compounds tested hit in one or more screens of this group.
ERAP1 inh: human ERAP1 aminopeptidase inhibitors, primary screen, biochemical, single point, plate reader. inhibition, % at 10.7 µM. hit rate 0.15% among 340,000. recombinant ERAP1, Leu-AMC fluorescence, 60 min;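 active means mean replicate inhibition of at least 30%, or all replicates individually reaching that 30% level; inactive means mean below 30% and not every replicate reaching it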;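 further: 0% = neutral control wells and 100% = L-leucinethiol positive control wells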
Target sequence (Q9NZ08 whole entry, looked up): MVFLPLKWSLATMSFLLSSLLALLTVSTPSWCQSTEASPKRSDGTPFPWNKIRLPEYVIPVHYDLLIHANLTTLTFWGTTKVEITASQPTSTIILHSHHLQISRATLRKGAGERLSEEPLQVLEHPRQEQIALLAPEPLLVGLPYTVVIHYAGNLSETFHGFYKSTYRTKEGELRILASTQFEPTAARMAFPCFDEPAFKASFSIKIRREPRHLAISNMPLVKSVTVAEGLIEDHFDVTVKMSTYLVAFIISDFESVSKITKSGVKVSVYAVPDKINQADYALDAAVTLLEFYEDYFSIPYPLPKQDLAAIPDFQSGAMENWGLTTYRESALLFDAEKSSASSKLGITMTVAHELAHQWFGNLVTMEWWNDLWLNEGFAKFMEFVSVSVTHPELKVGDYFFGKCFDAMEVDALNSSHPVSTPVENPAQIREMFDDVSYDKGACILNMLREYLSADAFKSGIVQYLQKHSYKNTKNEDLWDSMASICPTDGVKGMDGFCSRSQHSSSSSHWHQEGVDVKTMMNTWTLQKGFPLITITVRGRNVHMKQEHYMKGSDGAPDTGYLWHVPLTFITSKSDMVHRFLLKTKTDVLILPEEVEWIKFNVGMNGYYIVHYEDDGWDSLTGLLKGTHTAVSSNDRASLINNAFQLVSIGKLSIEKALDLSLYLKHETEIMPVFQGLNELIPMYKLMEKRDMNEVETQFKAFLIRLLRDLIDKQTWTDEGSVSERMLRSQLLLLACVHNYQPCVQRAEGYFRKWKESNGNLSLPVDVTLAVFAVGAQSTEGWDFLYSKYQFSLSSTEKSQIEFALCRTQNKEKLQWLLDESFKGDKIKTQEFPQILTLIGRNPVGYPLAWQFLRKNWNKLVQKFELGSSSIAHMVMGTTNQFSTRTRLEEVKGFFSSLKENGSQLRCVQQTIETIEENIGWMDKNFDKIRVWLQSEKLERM
ARNT-TACC3 inh: disruptors of ARNT/TACC3 protein interaction, primary screen, biochemical, AlphaScreen, single concentration. hit rate 0.66% among 390,000. AlphaScreen His-ARNT PAS-B/GST-TACC3 binding, luminescence; TACC3 fragment carries E629A point mutation. inhibition, % at 9.99 µM;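 active means mean inhibition of replicates at least 50% and at least half of replicates each reaching 50%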;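 further: 0% = complete ARNT plus TACC3 wells and 100% = ARNT alone without TACC3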
PGC1a acetyl inh: inhibitors of PGC1a acetylation signal, primary screen, cell-based, U2OS, AlphaScreen, inhibitor mode; AlphaScreen anti-acetyl-lysine; with virally co-expressed GCN5 acetyltransferase; inhibition, % at 15.6 µM; hit rate 0.17% among 350,000;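 active means every replicate shows inhibition of at least 40%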;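 further: 0% = neutral control wells and 100% = positive control wells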
S100A4 MyoIIA: inhibitors of S100A4-myosin IIA peptide binding, primary screen, biochemical, fluorescence polarization, TAMRA-MyoIIA peptide | Protein S100-A4 (Homo sapiens), P26447 | inhibition, % at 10.7 µM | hit rate 0.14% among 360,000;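 active means mean inhibition of at least 70% across replicates, with every replicate also reaching that level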
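Material: S100A4 monomer protein / Buffer or medium: 50 mM HEPES pH 7.2, 10 mM CaCl2, 100 mM KCl / Times: 5 min incubation before reading / Benchmarks: neutral control DMSO, positive control TFP / Reagent: labelled myosin peptide probe, 5 nM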
rRNA inh HTS: reduced GFP signal of wild-type E. coli, primary screen, bacterial rRNA inhibitor project, GFP/RFP fluorescence, OD600, single point. GFP signal change (wild-type ribosome), % (no concentration beside the values). hit rate 1.6% among 350,000. E. coli WT GFP vs humanized-ribosome RFP mutants, 24 h; active compounds read low; DMSO median 0, no signal -100;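 active means significant combined selectivity score with lowered wild-type GFP, culture density cut under 30%, mutant RFP and density less affected; inactive means any of these conditions unmet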
CASP6 VEID inh: human caspase-6 inhibitors, primary screen, biochemical, VEID-R110 fluorescence, single point, set 2 | P55212 | purified caspase-6, Z-VEID-R110 cleavage fluorescence | inhibition, % at 12.5 µM | hit rate 0.53% among 350,000;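 active means mean inhibition across replicates at least about 35%, with every replicate also reaching that limit, limit read from the data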;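 further: 0% = median of neutral control wells and 100% = no fluorescence left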
* hit, by the source's call; · = no result given; ! = not confirmed by another sample.

SMILES	ERAP1 inh	ARNT-TACC3 inh	PGC1a acetyl inh	S100A4 MyoIIA	rRNA inh HTS	CASP6 VEID inh
Nc1nn2c(-c3ccccc3)cc(=O)[nH]c2c1N=Nc1ccc(Br)cc1	-3.5	·	·	-4.4	-28.6*	3.3
CN1C(=O)c2cc(NS(=O)(=O)c3ccc(F)cc3)ccc2OC[C@H]2O[C@@H](CC(=O)NCC(F)(F)F)CC[C@H]21	-4.0	-13.6	4.3	-11.1	-5.9	1.0
Cc1ccc(C(=O)c2sc3nc4c(cc3c2N)CCC4)cc1	·	-7.1	·	·	·	·
COc1ccc(C(=O)Nc2ccc3[nH]ccc3c2)cc1	·	-1.5	-8.5	-0.4	-31.3*	-1.4
COc1ccccc1-c1cnc2c(c1)C(=O)N([C@@H](C)CO)C[C@@H](C)[C@H](CN(C)Cc1cncnc1)O2	0.9	-1.4	6.1	1.3	4.1	-1.1
COc1ccc2c3c(n(C)c2c1)[C@H](CO)NCC31CCN(Cc2ccc(-c3ccccn3)cc2)CC1	13.4	·	-6.8	2.7	-6.8	·
CC(C)c1ccc2[nH]c(O)c(N=NC(=O)c3cccc(S(=O)(=O)Nc4ccccc4Cl)c3)c2c1	3.0	·	·	-8.3	18.9	·
C[C@@H]1CN([C@H](C)CO)C(=O)c2cc(NS(=O)(=O)c3ccccc3)ccc2O[C@@H](C)CCCCO[C@H]1CN(C)C(=O)NC1CCCCC1	2.8	8.1	-0.2	0.2	-7.4	-1.2
C[C@H]1CN([C@@H](C)CO)C(=O)CCCn2cc(nn2)CO[C@H]1CN(C)C(=O)c1ccc2ccn(C)c2c1	·	·	-4.7	·	-0.5	·
Cc1nonc1OCCN1CCN(c2ccc([N+](=O)[O-])cc2)CC1	·	-6.8	·	-2.1	-23.0*	1.4
CC(=O)N=Cc1c(C)c(C#N)c(=O)n(C)c1O	1.2	-1.4	·	-11.2	23.9	31.0
COc1cccc(/C=N/NC(=O)CCc2ccccc2)c1	-1.9	-1.2	11.9	-11.6	-21.4*	1.0
COc1cccc(/C=N/Nc2ncnc(Cl)c2N)c1O	2.3	59.0*	·	3.2	-41.0	-0.6
COc1ccc2c3c(n(C)c2c1)[C@H](CO)N(C(=O)C1CCC1)CC31CCN(C(=O)CN(C)C)CC1	0.7	·	·	4.8	0.1	1.2
O=C1S/C(=C\C=C\c2ccco2)C(=O)N1c1ccc(O)cc1	8.5	6.9	·	-14.7	·	43.1*
O=C(Nc1ccccc1F)N[C@@H]1CC[C@H](CCNC(=O)C2CCCCC2)O[C@H]1CO	-1.7	4.1	-16.6	90.2*	-3.5	-1.0
NC(=S)NN=C1CCCCCCCCCC1	-0.5	32.6*	-8.7	12.4	-6.6	2.0
CC(C)NC(=O)Nc1ccc2c(c1)CC(=O)N([C@@H](C)CO)C[C@@H](C)[C@@H](CN(C)S(=O)(=O)c1cccs1)O2	8.4	-1.9	4.9	10.7	-1.1	-2.4
N/C(Cc1ccc(Cl)cc1Cl)=N\OC(=O)c1ccccc1	-0.4	8.6	-0.5	2.3	-30.6*	-0.2
COCC#Cc1cnc2c(c1)C(=O)N([C@H](C)CO)C[C@H](C)[C@H](CN(C)C(=O)c1ccc(F)cc1)O2	1.1	-14.0	8.8	-15.1	5.6	0.8
C[C@@H]1CN([C@@H](C)CO)C(=O)c2cccc(NC(=O)c3ccncc3)c2O[C@@H]1CN(C)S(=O)(=O)c1ccc(Cl)cc1	-1.2	4.3	-1.0	-8.4	-18.1	1.2
Cc1cccc(/C=C(\C(=O)O)c2ccc(S(=O)(=O)N3CCCC3)s2)c1	-3.8	45.4*	3.9	-4.2	-5.0	51.6*
CCC(=O)N(C)C[C@@H]1Oc2cc(-c3ccccc3F)ccc2S(=O)(=O)N([C@H](C)CO)C[C@@H]1C	0.0	-5.2	-5.5	-2.6	-5.2	2.3
O=C(CCc1ccccc1)Nc1sc2c(c1C(=O)O)CCCC2	4.1	·	-9.4	-1.5	-31.8*	-8.2
C[n+]1c2cc(N)ccc2cc2ccc(N)cc21	2.2	27.6*!	21.1	31.3	38.4	-293.1
SMILES	ERAP1 inh	ARNT-TACC3 inh	PGC1a acetyl inh	S100A4 MyoIIA	rRNA inh HTS	CASP6 VEID inh
Cc1cc(C)c(S(=O)(=O)Nc2ccc(Cl)cn2)c(C)c1	-1.3	9.6	·	-3.3	-31.1*	-7.0
CC(=O)c1ccc(NC(=O)c2cc(Cl)sc2Cl)cc1	-0.7	-3.0	·	0.6	-30.4*	1.8
COc1cccc(/C=N/Nc2nc3ccccc3n3cnnc23)c1O	4.9	84.9*	·	-5.1	·	-0.9
O=C(O)COc1ccc(/C=C/c2nc(-c3ccccc3O)n[nH]2)cc1	-6.4	36.3	·	-6.5	-16.6*	4.2
C[C@@H]1CN([C@@H](C)CO)C(=O)c2cc(NC(=O)Cc3ccccc3)ccc2O[C@@H](C)CCCCO[C@@H]1CN(C)C(=O)c1ccncc1	-1.0	·	8.8	-0.7	0.2	2.3
COC(=O)c1c(NC(=O)CSc2n[nH]c(N)n2)sc(C)c1C	·	-0.6	4.7	·	·	·
Cc1ccc2nc(C)c(Cl)c(=O)n2c1	·	-3.0	14.1	·	·	·
Cn1nnnc1Sc1ncnc2scc(-c3ccc4c(c3)OCO4)c12	5.8	47.4*	-22.2	0.3	20.2	1.6
CCOc1cc(-c2nnc(NC(=O)c3ccco3)o2)cc(OCC)c1OCC	-2.5	22.2	-11.1	-4.4	-2.4	-0.7
COc1cc(/C=C(\CC(=O)O)c2nc3ccccc3s2)cc(OC)c1O	7.8	-5.5	-2.7	-5.0	-27.5	0.5
COC(=O)c1cc2c(c3c4cc(F)ccc4n(S(=O)(=O)c4cccc(C)c4)c13)C(=O)N(Cc1ccccc1OC)C2	0.0	·	·	-5.9	4.2	1.1
CC(=O)Nc1cccc(-c2csc(Nc3cc(C)ccn3)n2)c1	·	-1.3	-32.4	·	·	·
COc1ccc(NC(=O)Nc2ccc(F)cc2)c(C)c1	-4.0	·	·	1.2	7.7	1.0
CCOC(=O)c1c(C)oc2c1c(C=NCC1CCCO1)c(O)c1ccccc12 (stereo unspecified)	·	25.7	9.6	·	·	·
Brc1ccc(-c2cn3nc4c(nc3n2)CCCC4)cc1	·	·	-2.5	·	·	·
CCOC(=O)c1cnc2ccccc2c1NCCO	·	-5.4	-17.3	-9.8	·	·
O=C(Nc1ccccc1)N1CC(=O)N2[C@H](CO)[C@H](c3ccc(C#Cc4cccnc4)cc3)[C@H]2C1	0.4	·	22.5	-2.8	-2.4	-3.2
CN(C)C(=O)c1ccc(-c2ccc3c(c2)[C@@H]2[C@@H](CCN2C(=O)c2ccccn2)[C@H](CO)N3)cc1	·	7.4	8.3	·	3.3	·
CC1(C(O)(C#CC[N+]2(C)CCCCC2)c2ccccc2)CCCC1 (stereo unspecified)	9.8	-4.3	-2.5	4.7	-1.3	0.0

From PubChem BioAssay
